Our source for the Ki values is ChEMBL document CHEMBL1158167, “Synthesis, binding properties and receptor docking of 4-halo-6-[2-(4-arylpiperazin-1-yl)ethyl]-1H-benzimidazoles, mixed ligands of D2 and 5-HT1A receptors” (Eur J Med Chem, 2008).

Test [1] is described as follows: Displacement of [3H]8-OH-DPAT from 5HT1A receptor in bovine hippocampi synaptosomal membrane by liquid scintillation spectrometry. In kind it is tissue-based, Bos taurus, Hippocampus.
A further test addresses D(2) dopamine receptor (Bos taurus, UniProt P20288). Put plainly: Displacement of [3H]Spiperone from dopamine D2 receptor in bovine caudate nuclei synaptosomal membrane by liquid scintillation spectrometry. The procedure, abridged:
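Membranes (0.7 mg/ml protein) incubated 20 min at 37 °C with 0.2 nM [3H]spiperone and 8–10 test compound concentrations (10^-5–10^-10 M). Ketanserin […] blocks 5-HT2 sites. Nonspecific binding defined with […] (+)-butaclamol. GF/C filtration, scintillation counting. Ki; 3–4 experiments in triplicate.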

Another test deals with D(1A) dopamine receptor (Bos taurus, UniProt Q95136). Put plainly: Displacement of [3H]SCH23390 from dopamine D1 receptor in bovine caudate nuclei synaptosomal membrane by liquid scintillation spectrometry. (Displacement assays read how much labelled ligand stays bound in the presence of the test substance.)
D(1A) dopamine receptor, sequence (Q95136 whole entry): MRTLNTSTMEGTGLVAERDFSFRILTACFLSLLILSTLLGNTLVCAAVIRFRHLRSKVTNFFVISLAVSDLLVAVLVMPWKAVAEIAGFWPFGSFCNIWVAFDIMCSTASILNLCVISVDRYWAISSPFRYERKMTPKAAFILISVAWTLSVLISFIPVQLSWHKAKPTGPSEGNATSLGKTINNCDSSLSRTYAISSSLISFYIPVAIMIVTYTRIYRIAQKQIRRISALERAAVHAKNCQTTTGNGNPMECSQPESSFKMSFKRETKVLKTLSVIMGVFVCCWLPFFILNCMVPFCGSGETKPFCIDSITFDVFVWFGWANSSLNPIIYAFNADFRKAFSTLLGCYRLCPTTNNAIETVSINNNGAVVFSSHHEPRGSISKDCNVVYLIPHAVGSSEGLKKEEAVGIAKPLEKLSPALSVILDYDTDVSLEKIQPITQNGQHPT

D(2) dopamine receptor, sequence (P20288 whole entry): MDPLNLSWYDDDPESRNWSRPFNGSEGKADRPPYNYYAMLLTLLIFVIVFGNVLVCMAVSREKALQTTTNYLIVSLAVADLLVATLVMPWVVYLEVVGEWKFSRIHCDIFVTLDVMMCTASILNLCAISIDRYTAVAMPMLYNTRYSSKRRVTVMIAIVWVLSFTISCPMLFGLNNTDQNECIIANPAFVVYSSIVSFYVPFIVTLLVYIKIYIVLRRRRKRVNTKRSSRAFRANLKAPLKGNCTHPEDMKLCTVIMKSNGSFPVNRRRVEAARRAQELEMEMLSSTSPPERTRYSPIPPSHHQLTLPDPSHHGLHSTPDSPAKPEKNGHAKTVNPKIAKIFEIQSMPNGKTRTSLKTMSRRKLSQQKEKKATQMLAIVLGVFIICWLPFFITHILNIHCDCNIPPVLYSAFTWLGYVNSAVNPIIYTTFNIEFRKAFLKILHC

Turning to `COc1ccccc1N1CCN(CCc2ccc3nc[nH]c3c2)CC1`, the Ki (usually the equilibrium dissociation constant of an inhibitor or competing ligand from its target) in test [1] worked out at 20.3 nM; at D(2) dopamine receptor it was 13.1 nM.

For `Brc1cc(CCN2CCN(c3ncccn3)CC2)cc2[nH]cnc12`, the Ki was 129 nM in test [1], 26.7 nM at D(2) dopamine receptor and > 1000 nM on D(1A) dopamine receptor.

`Clc1ccccc1N1CCN(CCc2ccc3nc[nH]c3c2)CC1`: the Ki is 243 nM in test [1] and 59.7 nM on D(2) dopamine receptor.

Regarding `Brc1cc(CCN2CCN(c3ccccc3)CC2)cc2[nH]cnc12`, the figures for the Ki (in test [1]; at D(2) dopamine receptor; at D(1A) dopamine receptor) were 24.1 nM, 61.9 nM and > 1000 nM, respectively.

For `FC(F)(F)c1cccc(N2CCN(CCc3cc(Cl)c4nc[nH]c4c3)CC2)c1`, the inhibition constant Ki is 20.7 nM in test [1], 200 nM on D(2) dopamine receptor and > 1000 nM on D(1A) dopamine receptor.

For `COc1ccccc1N1CCN(CCc2cc(Br)c3nc[nH]c3c2)CC1`, the Ki in test [1] is 1.4 nM; at D(2) dopamine receptor, 0.56 nM; at D(1A) dopamine receptor, > 1000 nM.

Regarding `Clc1cc(CCN2CCN(c3ccccc3)CC2)cc2[nH]cnc12`, the Ki in test [1] is 89.6 nM; on D(2) dopamine receptor, 84.7 nM; on D(1A) dopamine receptor it was > 1000 nM.

With `COc1ccccc1N1CCN(CCc2cc(Cl)c3nc[nH]c3c2)CC1`, the Ki in test [1] is 5.2 nM; at D(2) dopamine receptor it was 5.49 nM; on D(1A) dopamine receptor it was > 1000 nM.

On to `FC(F)(F)c1cccc(N2CCN(CCc3cc(Br)c4nc[nH]c4c3)CC2)c1`, for which the Ki was 0.14 nM in test [1], 5.77 nM at D(2) dopamine receptor and > 1000 nM at D(1A) dopamine receptor.

Turning to `Clc1ccccc1N1CCN(CCc2cc(Cl)c3nc[nH]c3c2)CC1`, the values for the Ki (in test [1]; at D(2) dopamine receptor; on D(1A) dopamine receptor) were 45.6 nM, 19.1 nM and > 1000 nM, respectively.

Turning to `c1ccc(N2CCN(CCc3ccc4nc[nH]c4c3)CC2)cc1`, the inhibition constant (Ki) in test [1] is 197 nM; on D(2) dopamine receptor it was 138 nM; on D(1A) dopamine receptor it was > 1000 nM.

In the case of `Clc1ccccc1N1CCN(CCc2cc(Br)c3nc[nH]c3c2)CC1`, the Ki in test [1] was 89.6 nM; on D(2) dopamine receptor it was 84.7 nM; at D(1A) dopamine receptor it was > 1000 nM.

With `FC(F)(F)c1cccc(N2CCN(CCc3ccc4nc[nH]c4c3)CC2)c1`, the Ki in test [1] is 33 nM; at D(2) dopamine receptor, 273 nM; at D(1A) dopamine receptor, > 1000 nM.

With `Clc1cc(CCN2CCN(c3ncccn3)CC2)cc2[nH]cnc12`, the figures for the Ki (in test [1]; at D(2) dopamine receptor; on D(1A) dopamine receptor) were 530 nM, 550 nM and > 1000 nM, respectively.

For the compound `c1cnc(N2CCN(CCc3ccc4nc[nH]c4c3)CC2)nc1`, the Ki (in test [1]; at D(2) dopamine receptor) was > 1000 nM in each case.
